ChEMBL document CHEMBL1240350, “In vitro activity of CEM-101 against Streptococcus pneumoniae and Streptococcus pyogenes with defined macrolide resistance mechanisms” (Antimicrob Agents Chemother, 2010)
In brackets after ≈: the same amount, converted by molar mass.

Legend:
Streptococcus pneumoniae [1] = experiment: Antibacterial activity against macrolide-resistant Streptococcus pneumoniae 2686 harboring mutation in L4 ribosomal protein after 22 passages and 10 compound-free subculturing by retest method; type: functional
Streptococcus pneumoniae [2] = experiment: Antibacterial activity against Streptococcus pneumoniae harboring mutation in 23S rRNA after overnight incubation by agar dilution method; type: functional
In short: (§1)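 Clinical isolates collected 1998–2008, with macrolide-resistance genes confirmed by PCR. MICs by agar dilution on Mueller-Hinton agar with 5% sheep blood. Inoculum 10^4 CFU/spot, incubated overnight at 35°C in ambient air. S. pneumoniae ATCC 49619 was the quality-control strain in every run.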

Streptococcus pneumoniae [3] = experiment: Antibacterial activity against macrolide-susceptible Streptococcus pneumoniae 7127 harboring S20N mutation in L4 ribosomal protein and A105V mutation in L22 ribosomal protein after 38 passages and 10 compound-free subculturing by retest method; type: functional
Streptococcus pneumoniae [4] = experiment: Antibacterial activity against macrolide-resistant Streptococcus pneumoniae 1076 harboring erm(B) and mef(A) gene after 14 passages and 10 compound-free subculturing by retest method; type: functional
In short: (§2)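 Multistep selection by daily serial passage in subinhibitory drug concentrations. Medium was cation-adjusted Mueller-Hinton broth plus 5% lysed horse blood. Each day the next inoculum came from the tube 1–2 dilutions below the MIC whose turbidity matched the growth control, for up to 50 days. Clone MICs by CLSI macrodilution; identity to the parent confirmed by SmaI PFGE.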

Streptococcus pyogenes [5] = experiment: Antibacterial activity against macrolide-resistant Streptococcus pyogenes 2368 harboring erm(B) gene after 6 passages and 10 compound-free subculturing by retest method
Streptococcus pyogenes [6] = experiment: Antibacterial activity against macrolide-resistant Streptococcus pyogenes 2094 harboring erm(A) gene after overnight incubation by agar dilution method
Streptococcus pneumoniae [7] = experiment: Antibacterial activity against macrolide-susceptible Streptococcus pneumoniae 7127 harboring S20N mutation in L4 ribosomal protein and A105V mutation in L22 ribosomal protein after 16 passages and 10 compound-free subculturing by retest method; type: functional
Streptococcus pyogenes [8] = experiment: Antibacterial activity against macrolide-resistant Streptococcus pyogenes 2094 harboring erm(A) gene after 22 passages and 10 compound-free subculturing by retest method
Streptococcus pneumoniae [9] = experiment: Antibacterial activity against Streptococcus pneumoniae harboring mutation in L4 ribosomal protein after overnight incubation by agar dilution method; type: functional; in short: as §1
Streptococcus pyogenes [10] = experiment: Antibacterial activity against macrolide-resistant Streptococcus pyogenes 2368 harboring erm(B) gene after 18 passages and 10 compound-free subculturing by retest method
Streptococcus pneumoniae [11] = experiment: Antibacterial activity against macrolide-resistant Streptococcus pneumoniae 1635 harboring erm(A) gene after overnight incubation by agar dilution method; type: functional
Streptococcus pneumoniae [12] = experiment: Antibacterial activity against macrolide-resistant Streptococcus pneumoniae 1076 harboring erm(B) and mef(A) gene after 18 passages and 10 compound-free subculturing by retest method; type: functional; in short: as §2
Streptococcus pneumoniae [13] = experiment: Antibacterial activity against penicillin-resistant Streptococcus pneumoniae after overnight incubation by agar dilution method; type: functional
In short: (§3)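 Agar dilution on Mueller-Hinton agar supplemented with 5% sheep blood. Inoculum 10^4 CFU/spot, incubated overnight at 35°C in ambient air. Test strains were clinical pneumococcal isolates. S. pneumoniae ATCC 49619 was included as the quality control strain in each run. MIC range, MIC50 and MIC90 were reported for each susceptibility category.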

Streptococcus pneumoniae [14] = experiment: Antibacterial activity against quinolone-resistant Streptococcus pneumoniae after overnight incubation by agar dilution method; type: functional; in short: as §3
Streptococcus pneumoniae [15] = experiment: Antibacterial activity against macrolide-resistant Streptococcus pneumoniae 2686 harboring mutation in L4 ribosomal protein after overnight incubation by agar dilution method; type: functional
Streptococcus pyogenes [16] = experiment: Antibacterial activity against macrolide-resistant Streptococcus pyogenes 2368 harboring erm(B) gene after overnight incubation by agar dilution method
Streptococcus pneumoniae [17] = experiment: Antibacterial activity against macrolide-resistant Streptococcus pneumoniae 24 harboring erm(B) gene after overnight incubation by agar dilution method; type: functional
Streptococcus pyogenes [18] = experiment: Antibacterial activity against macrolide-resistant Streptococcus pyogenes 2094 harboring erm(A) gene after 34 passages and 10 compound-free subculturing by retest method
Streptococcus pneumoniae [19] = experiment: Antibacterial activity against penicillin-susceptible Streptococcus pneumoniae after overnight incubation by agar dilution method; type: functional; in short: as §3
Streptococcus pyogenes [20] = experiment: Antibacterial activity against macrolide-resistant Streptococcus pyogenes harboring erm(B) gene after overnight incubation by agar dilution method; type: functional
In short: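 Agar dilution MICs on Mueller-Hinton agar with 5% sheep blood. Inoculum 10^4 CFU/spot, incubated overnight at 35°C in ambient air. Clinical S. pneumoniae or group A streptococcal isolates; resistance genotypes (erm(B), erm(A), mef(A)/mef(E)) were assigned by PCR. S. pneumoniae ATCC 49619 served as QC strain in each run. Range, MIC50 and MIC90 reported per phenotype group.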

Streptococcus pyogenes [21] = experiment: Antibacterial activity against macrolide-resistant Streptococcus pyogenes 2011 harboring mef(A) gene after overnight incubation by agar dilution method
Streptococcus pyogenes [22] = experiment: Antibacterial activity against macrolide-resistant Streptococcus pyogenes 2094 harboring erm(A) gene after 5 passages and 10 compound-free subculturing by retest method
Streptococcus pneumoniae [23] = experiment: Antibacterial activity against quinolone-susceptible Streptococcus pneumoniae after overnight incubation by agar dilution method; type: functional; in short: as §3
Streptococcus pyogenes [24] = experiment: Antibacterial activity against macrolide-susceptible Streptococcus pyogenes after overnight incubation by agar dilution method; type: functional
In short: (§4)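 Agar dilution on Mueller-Hinton agar supplemented with 5% sheep blood, inoculum 10^4 CFU/spot, read after overnight incubation at 35°C in ambient air. Clinical isolates with defined genotypes; S. pneumoniae ATCC 49619 quality control strain included in each run. MIC50/MIC90 are MICs inhibiting 50% and 90% of isolates.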

Streptococcus pneumoniae [25] = experiment: Antibacterial activity against Streptococcus pneumoniae harboring erm(A) gene after overnight incubation by agar dilution method; type: functional; in short: as §1
Streptococcus pneumoniae [26] = experiment: Antibacterial activity against macrolide-resistant Streptococcus pneumoniae 1076 harboring erm(B) and mef(A) gene after overnight incubation by agar dilution method; type: functional
Streptococcus pneumoniae [27] = experiment: Antibacterial activity against macrolide-resistant Streptococcus pneumoniae 2686 harboring mutation in L4 ribosomal protein after 14 passages and 10 compound-free subculturing by retest method; type: functional
Streptococcus pneumoniae [28] = experiment: Antibacterial activity against macrolide-resistant Streptococcus pneumoniae 3665 harboring mef(A) gene after 14 passages and 10 compound-free subculturing by retest method; type: functional
Streptococcus pneumoniae [29] = experiment: Antibacterial activity against Streptococcus pneumoniae harboring erm(B) and mef(A) gene after overnight incubation by agar dilution method; type: functional; in short: as §1
Streptococcus pneumoniae [30] = experiment: Antibacterial activity against macrolide-susceptible Streptococcus pneumoniae 7127 harboring S20N mutation in L4 ribosomal protein and A105V mutation in L22 ribosomal protein after 29 passages and 10 compound-free subculturing by retest method; type: functional
Streptococcus pneumoniae [31] = experiment: Antibacterial activity against penicillin-intermediate Streptococcus pneumoniae after overnight incubation by agar dilution method; type: functional; in short: as §4
Streptococcus pyogenes [32] = experiment: Antibacterial activity against Streptococcus pyogenes harboring erm(A) gene after overnight incubation by agar dilution method; type: functional; in short: as §1
[33] = Streptococcus pneumoniae, 3665, read-out: MIC

CCC[C@@H]1C[C@@H](C(=O)N[C@@H]([C@H]2O[C@H](SC)[C@H](O)[C@@H](O)[C@H]2O)[C@H](C)Cl)N(C)C1 [CLINDAMYCIN]
MIC (Streptococcus pneumoniae [1]): 0.03 µg/mL (≈ 0.0706 µM)
MIC (Streptococcus pneumoniae [2]): 0.03 µg/mL (≈ 0.0706 µM)
MIC (Streptococcus pneumoniae [3]): 0.03 µg/mL (≈ 0.0706 µM)
MIC (Streptococcus pneumoniae [4]): > 64 µg/mL
MIC (Streptococcus pyogenes [5]): > 64 µg/mL
MIC (Streptococcus pyogenes [6]): 0.06 µg/mL (≈ 0.141 µM)
MIC (Streptococcus pneumoniae [7]): 0.03 µg/mL (≈ 0.0706 µM)
MIC (Streptococcus pyogenes [8]): > 64 µg/mL
MIC50 (Streptococcus pneumoniae [9]): 0.06 µg/mL (≈ 0.141 µM)
MIC90 (Streptococcus pneumoniae [9]): 0.125 µg/mL (≈ 0.294 µM)
MIC (Streptococcus pyogenes [10]): > 64 µg/mL
MIC (Streptococcus pneumoniae [11]): 0.06 µg/mL (≈ 0.141 µM)
MIC (Streptococcus pneumoniae [12]): > 64 µg/mL
MIC50 (Streptococcus pneumoniae [13]): 0.06 µg/mL (≈ 0.141 µM)
MIC50 (Streptococcus pneumoniae [14]): 0.03 µg/mL (≈ 0.0706 µM)
MIC90 (Streptococcus pneumoniae [14]): 64 µg/mL (≈ 151 µM)
MIC (Streptococcus pneumoniae [15]): 0.03 µg/mL (≈ 0.0706 µM)
MIC (Streptococcus pyogenes [16]): > 64 µg/mL
MIC (Streptococcus pneumoniae [17]): > 64 µg/mL
MIC (Streptococcus pyogenes [18]): > 64 µg/mL
MIC50 (Streptococcus pneumoniae [19]): 0.06 µg/mL (≈ 0.141 µM)
MIC90 (Streptococcus pneumoniae [19]): > 64 µg/mL
MIC50 (Streptococcus pyogenes [20]): > 64 µg/mL
MIC90 (Streptococcus pyogenes [20]): > 64 µg/mL
MIC (Streptococcus pyogenes [21]): 0.06 µg/mL (≈ 0.141 µM)
MIC (Streptococcus pyogenes [22]): 0.06 µg/mL (≈ 0.141 µM)
MIC50 (Streptococcus pneumoniae [23]): 0.06 µg/mL (≈ 0.141 µM)
MIC90 (Streptococcus pneumoniae [23]): > 64 µg/mL
MIC50 (Streptococcus pyogenes [24]): 0.06 µg/mL (≈ 0.141 µM)
MIC90 (Streptococcus pyogenes [24]): 0.06 µg/mL (≈ 0.141 µM)
MIC (Streptococcus pneumoniae [25]): 0.125 µg/mL (≈ 0.294 µM)
MIC (Streptococcus pneumoniae [26]): 64 µg/mL (≈ 151 µM)
MIC (Streptococcus pneumoniae [27]): 0.03 µg/mL (≈ 0.0706 µM)
MIC (Streptococcus pneumoniae [28]; [33]): 0.03 µg/mL (≈ 0.0706 µM)
MIC50 (Streptococcus pneumoniae [29]): 0.06 µg/mL (≈ 0.141 µM)
MIC (Streptococcus pneumoniae [30]): 0.06 µg/mL (≈ 0.141 µM)
MIC50 (Streptococcus pneumoniae [31]): 0.125 µg/mL (≈ 0.294 µM)
MIC90 (Streptococcus pneumoniae [31]): > 64 µg/mL
MIC50 (Streptococcus pyogenes [32]): 0.125 µg/mL (≈ 0.294 µM)
MIC90 (Streptococcus pyogenes [32]): 0.25 µg/mL (≈ 0.588 µM)

CC[C@H]1OC(=O)[C@H](C)C(=O)[C@H](C)[C@@H](O[C@@H]2O[C@H](C)C[C@H](N(C)C)[C@H]2O)[C@](C)(OC)C[C@@H](C)C(=O)[C@H](C)[C@H]2N(CCCCn3cnc(-c4cccnc4)c3)C(=O)O[C@]12C [TELITHROMYCIN]
MIC (Streptococcus pneumoniae [1]): 0.25 µg/mL (≈ 0.308 µM)
MIC (Streptococcus pneumoniae [2]): 0.03 µg/mL (≈ 0.0369 µM)
MIC (Streptococcus pneumoniae [3]): 0.03 µg/mL (≈ 0.0369 µM)
MIC (Streptococcus pneumoniae [4]): > 64 µg/mL
MIC (Streptococcus pyogenes [5]): > 64 µg/mL
MIC (Streptococcus pyogenes [6]): 0.03 µg/mL (≈ 0.0369 µM)
MIC (Streptococcus pneumoniae [7]): 0.06 µg/mL (≈ 0.0739 µM)
MIC (Streptococcus pyogenes [8]): 0.125 µg/mL (≈ 0.154 µM)
MIC50 (Streptococcus pneumoniae [9]): 0.125 µg/mL (≈ 0.154 µM)
MIC90 (Streptococcus pneumoniae [9]): 0.25 µg/mL (≈ 0.308 µM)
MIC (Streptococcus pyogenes [10]): > 64 µg/mL
MIC (Streptococcus pneumoniae [11]): 0.004 µg/mL (≈ 0.00493 µM)
MIC (Streptococcus pneumoniae [12]): 32 µg/mL (≈ 39.4 µM)
MIC50 (Streptococcus pneumoniae [13]): 0.125 µg/mL (≈ 0.154 µM)
MIC90 (Streptococcus pneumoniae [13]): 0.5 µg/mL (≈ 0.616 µM)
MIC50 (Streptococcus pneumoniae [14]): 0.03 µg/mL (≈ 0.0369 µM)
MIC90 (Streptococcus pneumoniae [14]): 0.125 µg/mL (≈ 0.154 µM)
MIC (Streptococcus pneumoniae [15]): 0.06 µg/mL (≈ 0.0739 µM)
MIC (Streptococcus pyogenes [16]): 8 µg/mL (≈ 9.85 µM)
MIC (Streptococcus pneumoniae [17]): 0.25 µg/mL (≈ 0.308 µM)
MIC (Streptococcus pyogenes [18]): 0.03 µg/mL (≈ 0.0369 µM)
MIC50 (Streptococcus pneumoniae [19]): 0.06 µg/mL (≈ 0.0739 µM)
MIC90 (Streptococcus pneumoniae [19]): 0.25 µg/mL (≈ 0.308 µM)
MIC50 (Streptococcus pyogenes [20]): 8 µg/mL (≈ 9.85 µM)
MIC90 (Streptococcus pyogenes [20]): 16 µg/mL (≈ 19.7 µM)
MIC (Streptococcus pyogenes [21]): 0.5 µg/mL (≈ 0.616 µM)
MIC (Streptococcus pyogenes [22]): 0.03 µg/mL (≈ 0.0369 µM)
MIC50 (Streptococcus pneumoniae [23]): 0.125 µg/mL (≈ 0.154 µM)
MIC90 (Streptococcus pneumoniae [23]): 0.5 µg/mL (≈ 0.616 µM)
MIC50 (Streptococcus pyogenes [24]): 0.06 µg/mL (≈ 0.0739 µM)
MIC90 (Streptococcus pyogenes [24]): 0.06 µg/mL (≈ 0.0739 µM)
MIC (Streptococcus pneumoniae [25]): 0.03 µg/mL (≈ 0.0369 µM)
MIC (Streptococcus pneumoniae [26]): 0.5 µg/mL (≈ 0.616 µM)
MIC (Streptococcus pneumoniae [27]): 0.06 µg/mL (≈ 0.0739 µM)
MIC (Streptococcus pneumoniae [28]): 0.25 µg/mL (≈ 0.308 µM)
MIC (Streptococcus pneumoniae [28]; [33]): 0.25 µg/mL (≈ 0.308 µM)
MIC50 (Streptococcus pneumoniae [29]): 0.5 µg/mL (≈ 0.616 µM)
MIC90 (Streptococcus pneumoniae [29]): 1 µg/mL (≈ 1.23 µM)
MIC (Streptococcus pneumoniae [30]): 0.016 µg/mL (≈ 0.0197 µM)
MIC50 (Streptococcus pneumoniae [31]): 0.06 µg/mL (≈ 0.0739 µM)
MIC90 (Streptococcus pneumoniae [31]): 0.5 µg/mL (≈ 0.616 µM)
MIC50 (Streptococcus pyogenes [32]): 0.06 µg/mL (≈ 0.0739 µM)
MIC90 (Streptococcus pyogenes [32]): 0.125 µg/mL (≈ 0.154 µM)
